Measurements from publication PMC6088348 (ACS Medicinal Chemistry Letters, 2018).

Key:
[1] = system: tryptase activity in HMC1 cell lysates; experiment: Inhibition of cellular tryptase activity assessed in HMC1 cell lysates; assay type: cell-based, human; settings: read-out: IC50 in HMC1 cellular lysates; lysates of inhibitor-treated HMC1 cells
In short: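 Tryptase activity measured in lysates of cultured HMC1 human mast cells. IC50 with SEM from nonlinear regression, Hill slope unconstrained.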

[2] = Stability of the linker moiety in aqueous buffers and plasma; assay type: physicochemical; settings: relative to the initial α-hydroxyacetonyl ether

Question: With NCc1cccc(C2CCN(C(=O)c3cccc(OCC(=O)C4(O)CCC4)c3)CC2)c1 [Compound 1a] as the compound, how does the IC50 [1] read?
Answer: 454 nM

Question: And the “stability under aqueous conditions” value [2]?
Answer: improved stability

Question: With NCc1cccc(C2CCN(C(=O)c3cccc(OCC(O)C4(O)CCC4)c3)CC2)c1 (stereo not shown) [Compound 1b] as the compound, how does the IC50 [1] read?
Answer: 8400 nM

Question: Which IC50 [1] does the source give for NCc1cccc(C2CCN(C(=O)c3cccc(NC(=O)C(=O)C4(O)CCC4)c3)CC2)c1 [Compound 2a] here?
Answer: 314 nM

Question: And the “stability under aqueous conditions” value [2]?
Answer: improved stability

Question: Which IC50 [1] does the source give for CC(C)(O)C(=O)C(=O)Nc1cccc(C(=O)N2CCC(c3cccc(CN)c3)CC2)c1 [Compound 3a] here?
Answer: 113 nM

Question: For CC(C)(O)C(O)C(=O)Nc1cccc(C(=O)N2CCC(c3cccc(CN)c3)CC2)c1 (stereo not shown) [Compound 3b], which IC50 [1] is on record?
Answer: 13300 nM
